Test results from ChEMBL document CHEMBL4616723, “Discovery of Antibacterials That Inhibit Bacterial RNA Polymerase Interactions with Sigma Factors” (J Med Chem, 2020).
Values after ≈ are worked out from the molar mass of the structure shown. Active and inactive are the calls of the source. The rule behind the calls is not given here.

How the values were obtained:
[1] = system: Staphylococcus aureus; assay: Antibacterial activity against Staphylococcus aureus ATCC 25923 after 20 hrs by CLSI based-broth microdilution method; type: functional; details: ATCC 25923, 20 h
[2] = system: Streptococcus pneumoniae; assay: Antibacterial activity against Streptococcus pneumoniae ATCC 49619 after 16 to 20 hrs by CLSI based-broth microdilution method; type: functional
[3] = system: Staphylococcus saprophyticus; assay: Antibacterial activity against Staphylococcus saprophyticus ATCC 15305 after 20 hrs by CLSI based-broth microdilution method; type: functional; details: subsp. saprophyticus ATCC 15305, 20 h
[4] = system: Staphylococcus aureus; assay: Effect on total RNA level in Staphylococcus aureus ATCC 29213 at 1/4 to 1/8 times MIC by fluorimetric method; type: functional
[5] = system: A549; assay: Cytotoxicity against human A549 cells after 48 to 72 hrs by MTT assay; type: cell-based
[6] = Therapeutic index, ratio of CC50 for human A549 cells to MIC for Streptococcus pneumoniae ATCC 49619; type: toxicity; details: read-out: TI
[7] = system: Streptococcus pyogenes; assay: Antibacterial activity against Streptococcus pyogenes ATCC 19615 after 20 hrs by CLSI based-broth microdilution method; type: functional; details: ATCC 19615, 20 h
[8] = system: Staphylococcus epidermidis; assay: Antibacterial activity against Staphylococcus epidermidis ATCC 12228 after 20 hrs by CLSI based-broth microdilution method; type: functional; details: ATCC 12228, 20 h
[9] = system: Staphylococcus aureus; assay: Antibacterial activity against Staphylococcus aureus ATCC 29213 after 20 hrs by CLSI based-broth microdilution method; type: functional; details: ATCC 29213, 20 h
[10] = Haemolytic activity in human erythrocytes at 0.1 to 10 ug/ml relative to control; type: ADME, cell-based, Erythrocyte; details: read-out: Activity
Procedure, shortened: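 Human erythrocytes washed in 150 mM NaCl, resuspended in PBS pH 7.4 (2% blood); compound at final 0.1, 1 and 10 μg/mL (0.5% DMSO) for 45 min at 37 °C, n = 6; spun at 500g, 4 °C; supernatant absorbance read at 540 nm; 1% Triton X-100 as positive and PBS as negative control; % lysis calculated.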

[11] = system: Acinetobacter baumannii; assay: Antibacterial activity against Acinetobacter baumannii ATCC 19606 after 20 hrs by CLSI based-broth microdilution method; type: functional; details: ATCC 19606 = CIP 70.34 = JCM 6841, 20 h
[12] = system: Pseudomonas aeruginosa; assay: Antibacterial activity against Pseudomonas aeruginosa ATCC 27853 after 20 hrs by CLSI based-broth microdilution method; type: functional; details: ATCC 27853, 20 h
[13] = system: Escherichia coli; assay: Antibacterial activity against Escherichia coli ATCC 25922 after 20 hrs by CLSI based-broth microdilution method; type: functional; details: ATCC 25922, 20 h
[14] = system: Streptococcus agalactiae; assay: Antibacterial activity against Streptococcus agalactiae ATCC 12386 after 20 hrs by CLSI based-broth microdilution method; type: functional; details: ATCC 12386, 20 h
[15] = system: Klebsiella pneumoniae; assay: Antibacterial activity against Klebsiella pneumoniae ATCC 700603 after 20 hrs by CLSI based-broth microdilution method; type: functional; details: ATCC 700603, 20 h
[16] = Apparent permeability across apical to basolateral membrane in human Caco2 cells at 10 ug/ml by LC-MS/MS analysis; type: ADME, cell-based; details: Caco-2
Procedure, shortened: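 Caco-2 monolayers grown 21–28 days on Transwell polycarbonate membranes, TEER ≥165 Ω cm2; preincubated 20 min at 37 °C in transport buffer; apical-to-basolateral transport only, pH 7.4 on both sides; receiver sampled over time under sink conditions; concentrations measured by LC–MS/MS.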

[17] = Therapeutic index, ratio of CC50 for human HepG2 cells to MIC for Streptococcus pneumoniae ATCC 49619; type: toxicity; details: read-out: TI
[18] = Inhibition of Escherichia coli RNAP/sigma-70 protein-protein interaction assessed as reduction in RNA synthesis preincubated for 10 mins followed by sigma-70/DNA template/AGU/ApU/alpha [32P]GTP addition and measured after 10 mins by phosphorimaging analysis
[19] = system: HepG2; assay: Cytotoxicity against human HepG2 cells after 48 to 72 hrs by MTT assay; type: cell-based
[20] = system: Enterobacter cloacae; assay: Antibacterial activity against Enterobacter cloacae ATCC 13047 after 20 hrs by CLSI based-broth microdilution method; type: functional; details: subsp. cloacae ATCC 13047, 20 h
[21] = system: Enterococcus faecalis; assay: Antibacterial activity against Enterococcus faecalis ATCC 19433 after 20 hrs by CLSI based-broth microdilution method; type: functional; details: ATCC 19433, 20 h
[22] = system: Streptococcus pneumoniae; assay: Antibacterial activity against Streptococcus pneumoniae ATCC 49619 assessed as reduction in pneumolysin release at 0.25 to 0.5 times MIC incubated for 16 to 20 hrs by Western blot analysis; type: functional, organism-based
Procedure, shortened: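 Overnight static culture in brain–heart infusion broth, with or without serially diluted compound; rifampicin and ceftriaxone controls at twofold dilutions from 2 to 0.002 μg/mL; untreated control. […] Western blot probed with rabbit polyclonal anti-pneumolysin (1:1000) and HRP anti-rabbit secondary, ECL chemiluminescence; band intensity normalized to untreated control.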

[23] = system: Bacillus subtilis; assay: Inhibition of RNAP subunit beta' interaction with sigma factor A assessed as diffusion of RNAP into cytosolic region at 1 to 2 times MIC incubated for 15 mins by confocal microscopy
[24] = system: Streptococcus pneumoniae; assay: Antibacterial activity against Streptococcus pneumoniae ATCC 49619 assessed as reduction in bacterial ATP production at 0.25 to 16 times MIC measured up to 6 hrs by BacTiter-Glo assay; type: functional, organism-based
Procedure, shortened: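 Log-phase S. pneumoniae, about 1.5 × 10^6 CFU/mL in BHI containing compound at several concentrations, untreated control included; grown at 37 °C, 200 rpm, 5% CO2; samples taken at 0, 2, 4 and 6 h; ATP measured by BacTiter-Glo luminescence; triplicate.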

[25] = system: Staphylococcus aureus; assay: Bactericidal activity against Staphylococcus aureus ATCC 25923 assessed as decrease in CFU count at 16 times MIC measured over 6 hrs by time kill assay; type: functional, organism-based
[26] = system: Staphylococcus aureus; assay: Bacteriostatic activity against Staphylococcus aureus ATCC 25923 at 16 times MIC measured over 6 hrs by time kill assay; type: functional, organism-based
[27] = system: Streptococcus agalactiae; assay: Bactericidal activity against Streptococcus agalactiae ATCC 12386 assessed as decrease in CFU count at 16 times MIC measured over 6 hrs by time kill assay; type: functional, organism-based
[28] = system: Streptococcus pneumoniae; assay: Bacteriostatic activity against Streptococcus pneumoniae ATCC 49619 assessed as decrease in bacterial growth at 4 to 16 times MIC measured over 6 hrs by time kill assay relative to control; type: functional
[29] = system: Streptococcus pneumoniae; assay: Bactericidal activity against Streptococcus pneumoniae ATCC 49619 at 4 to 16 times MIC measured over 6 hrs by time kill assay; type: functional, organism-based
[30] = system: Staphylococcus aureus; assay: Effect on total protein level in Staphylococcus aureus ATCC 29213 at 1/4 to 1/8 times MIC; type: functional, organism-based
[31] = system: Bacillus subtilis; assay: Inhibition of RNAP subunit beta' interaction with sigma factor A assessed as RNAP delocalization from nucleoid at 0.5 times MIC incubated for 15 mins by confocal microscopy
[32] = system: Streptococcus agalactiae; assay: Bacteriostatic activity against Streptococcus agalactiae ATCC 12386 at 16 times MIC measured over 6 hrs by time kill assay; type: functional, organism-based
[33] = system: Streptococcus pneumoniae; assay: Bacteriostatic activity against Streptococcus pneumoniae ATCC 49619 at 1 times MIC measured over 6 hrs by time kill assay; type: functional, organism-based
[34] = system: Staphylococcus aureus; assay: Effect on total DNA level in Staphylococcus aureus ATCC 29213 at 1/4 to 1/8 times MIC by fluorimetric method; type: functional, organism-based

SMILES: O=C(O)c1ccccc1C(=O)c1ccc(Sc2ccc(Cl)c(Cl)c2)c([N+](=O)[O-])c1
- MIC [1]: 16 µg/mL (≈ 35.7 µM)
- MIC [2]: 8 µg/mL (≈ 17.8 µM)
- MIC [3]: 32 µg/mL (≈ 71.4 µM)
- MIC [4]: > 256 µg/mL
- CC50 [5]: 76.7 µM
- selectivity ratio [6]: 9
- MIC [7]: 16 µg/mL (≈ 35.7 µM)
- MIC [8]: 16 µg/mL (≈ 35.7 µM)
- MIC [9]: 16 µg/mL (≈ 35.7 µM)
- hemolysis [10]: < 10%
- MIC [11]: > 256 µg/mL
- MIC [12]: > 256 µg/mL
- MIC [13]: > 256 µg/mL
- MIC [14]: 16 µg/mL (≈ 35.7 µM)
- MIC [15]: > 256 µg/mL
- Papp A→B at 10 ug/ml [16]: 35 ×10⁻⁶ cm/s
- selectivity ratio [17]: 7
- IC50 [18]: 20.4 µM
- CC50 [19]: 63.8 µM
- MIC [20]: > 256 µg/mL
- MIC [21]: 32 µg/mL (≈ 71.4 µM)

SMILES: O=C(O)c1ccc(Cl)cc1NCc1ccc(Sc2ccc(Cl)c(Cl)c2)c([N+](=O)[O-])c1
- Activity [22]: Active
- MIC [1]: 4 µg/mL (≈ 8.27 µM)
- MIC [3]: 2 µg/mL (≈ 4.13 µM)
- Activity [4]: Active
- inhibition [23]: Active
- CC50 [5]: 75.7 µM
- selectivity ratio [6]: 37
- Activity [24]: Active
- Activity [25]: inactive
- MIC [7]: 1 µg/mL (≈ 2.07 µM)
- MIC [8]: 2 µg/mL (≈ 4.13 µM)
- MIC [9]: 4 µg/mL (≈ 8.27 µM)
- MIC [11]: > 256 µg/mL
- Activity [26]: Active
- Activity [27]: inactive
- log(activity) [28]: 2
- MIC [12]: > 256 µg/mL
- Activity [29]: inactive
- MIC [13]: > 256 µg/mL
- Activity [30]: Active
- MIC [14]: 2 µg/mL (≈ 4.13 µM)
- inhibition [31]: Active
- Activity [32]: Active
- MIC [15]: > 256 µg/mL
- selectivity ratio [17]: 36
- IC50 [18]: 6.8 µM
- Activity [33]: Active
- CC50 [19]: 74.4 µM
- MIC [20]: > 256 µg/mL
- MIC [21]: 4 µg/mL (≈ 8.27 µM)
- Activity [34]: inactive
